Results reported in ChEMBL document CHEMBL2424522, “Demonic axe-like conjugated alkynes in combating microbes” (2013).
In brackets after ≈: the same amount, converted by molar mass.

Experiments:
Type in all cases: functional
[1] = test system: Staphylococcus epidermidis; experiment: Antibacterial activity against Staphylococcus epidermidis MTCC 435 by broth dilution method
Outline: (§1)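 Broth dilution per NCCL standards; all phosphorus ylides and conjugated alkynes tested in vitro.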

Candida albicans = experiment: Antifungal activity against Candida albicans MTCC 227 at 100 ug/ml after 48 hrs by agar well diffusion method; conditions: MTCC 227, 48 h, read-out: IZ
Outline: (§2)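 Test samples and DMSO controls incubated at 27 °C for 48 h. Inhibition zone diameter measured in mm. Three to four replicates per treatment.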

Staphylococcus aureus = experiment: Antibacterial activity against Staphylococcus aureus MTCC 96 by broth dilution method; outline: as §1
Diutina rugosa = experiment: Antifungal activity against Candida rugosa NCIM 3462 at 100 ug/ml after 48 hrs by agar well diffusion method; conditions: NCIM 3462, 48 h, read-out: IZ; outline: as §2
Klebsiella pneumoniae = experiment: Antibacterial activity against Klebsiella pneumoniae MTCC 618 by broth dilution method; outline: as §1
Aspergillus flavus = experiment: Antifungal activity against Aspergillus flavus MTCC 277 at 100 ug/ml after 48 hrs by agar well diffusion method; conditions: MTCC 277, 48 h, read-out: IZ; outline: as §2
Bacillus subtilis = experiment: Antibacterial activity against Bacillus subtilis MTCC 441 by broth dilution method; outline: as §1
Pseudomonas aeruginosa = experiment: Antibacterial activity against Pseudomonas aeruginosa MTCC 741 by broth dilution method; outline: as §1
Escherichia coli = experiment: Antibacterial activity against Escherichia coli MTCC 443 by broth dilution method; outline: as §1
Saccharomyces cerevisiae = experiment: Antifungal activity against Saccharomyces cerevisiae MTCC 36 at 100 ug/ml after 48 hrs by agar well diffusion method; conditions: MTCC 36, 48 h, read-out: IZ; outline: as §2
Aspergillus niger = experiment: Antifungal activity against Aspergillus niger MTCC 344 at 100 ug/ml after 48 hrs by agar well diffusion method; conditions: MTCC 344, 48 h, read-out: IZ; outline: as §2

| Structure (SMILES) | MIC [1] [µg/mL] | zone of inhibition at 100 µg/mL (Candida albicans) [mm] | MIC (Staphylococcus aureus) [µg/mL] | zone of inhibition at 100 µg/mL (Diutina rugosa) [mm] | MIC (Klebsiella pneumoniae) [µg/mL] | zone of inhibition at 100 µg/mL (Aspergillus flavus) [mm] | MIC (Bacillus subtilis) [µg/mL] | MIC (Pseudomonas aeruginosa) [µg/mL] | MIC (Escherichia coli) [µg/mL] | zone of inhibition at 100 µg/mL (Saccharomyces cerevisiae) [mm] | zone of inhibition at 100 µg/mL (Aspergillus niger) [mm] |
| --- | --- | --- | --- | --- | --- | --- | --- | --- | --- | --- | --- |
| N#CC(C(=O)c1ccc(Cl)nc1)=P(c1ccccc1)(c1ccccc1)c1ccccc1 | > 150 | 0 | > 150 | 0 | > 150 | 0 | > 150 | > 150 | > 150 | 0 | 0 |
| N#CC(C(=O)c1cccnc1Cl)=P(c1ccccc1)(c1ccccc1)c1ccccc1 | > 150 | 0 | > 150 | 0 | > 150 | 0 | > 150 | > 150 | > 150 | 0 | 0 |
| CCOC(=O)C(C(=O)c1ccc(Cl)nc1)=P(c1ccccc1)(c1ccccc1)c1ccccc1 | > 150 | 0 | > 150 | 0 | > 150 | 0 | > 150 | > 150 | > 150 | 0 | 0 |
| CC(C)OC(=O)C(C(=O)c1ccc(Cl)nc1)=P(c1ccccc1)(c1ccccc1)c1ccccc1 | > 150 | 0 | > 150 | 0 | > 150 | 0 | > 150 | > 150 | > 150 | 0 | 0 |
| N#CC(C(=O)c1cc(F)c(Cl)nc1Cl)=P(c1ccccc1)(c1ccccc1)c1ccccc1 | > 150 | 0 | > 150 | 0 | > 150 | 0 | > 150 | > 150 | > 150 | 0 | 0 |
| Cc1ccccc1C(=O)C(C#N)=P(c1ccccc1)(c1ccccc1)c1ccccc1 | > 150 | 0 | > 150 | 0 | > 150 | 0 | > 150 | > 150 | > 150 | 0 | 0 |
| CCOC(=O)C(C(=O)c1ccccc1C)=P(c1ccccc1)(c1ccccc1)c1ccccc1 | > 150 | 0 | > 150 | 0 | > 150 | 0 | > 150 | > 150 | > 150 | 0 | 0 |
| CCOC(=O)C(C(=O)C(C)(C)C)=P(c1ccccc1)(c1ccccc1)c1ccccc1 | > 150 | 0 | > 150 | 0 | > 150 | 0 | > 150 | > 150 | > 150 | 0 | 0 |
| CCOC(=O)C(C(=O)c1cccnc1Cl)=P(c1ccccc1)(c1ccccc1)c1ccccc1 | > 150 | 0 | > 150 | 0 | > 150 | 0 | > 150 | > 150 | > 150 | 0 | 0 |
| CCOC(=O)C(C(=O)c1cc(F)c(Cl)nc1Cl)=P(c1ccccc1)(c1ccccc1)c1ccccc1 | > 150 | 0 | > 150 | 0 | > 150 | 0 | > 150 | > 150 | > 150 | 0 | 0 |
| CC(C)OC(=O)C(C(=O)c1cc(F)c(Cl)nc1Cl)=P(c1ccccc1)(c1ccccc1)c1ccccc1 | > 150 | 0 | > 150 | 0 | > 150 | 0 | > 150 | > 150 | > 150 | 0 | 0 |
| CCOC(=O)C(C(=O)c1ccco1)=P(c1ccccc1)(c1ccccc1)c1ccccc1 | > 150 | 0 | > 150 | 0 | > 150 | 0 | > 150 | > 150 | > 150 | 0 | 0 |
| CC(C)OC(=O)C(C(=O)c1ccco1)=P(c1ccccc1)(c1ccccc1)c1ccccc1 | > 150 | 0 | > 150 | 0 | > 150 | 0 | > 150 | > 150 | > 150 | 0 | 0 |
| N#CC(C(=O)c1ccco1)=P(c1ccccc1)(c1ccccc1)c1ccccc1 | > 150 | 0 | > 150 | 0 | > 150 | 0 | > 150 | > 150 | > 150 | 0 | 0 |
| CC(C)(C)C(=O)C(C#N)=P(c1ccccc1)(c1ccccc1)c1ccccc1 | > 150 | 0 | > 150 | 0 | > 150 | 0 | > 150 | > 150 | > 150 | 0 | 0 |
| CC(C)OC(=O)C(C(=O)C(C)(C)C)=P(c1ccccc1)(c1ccccc1)c1ccccc1 | > 150 | 0 | > 150 | 0 | > 150 | 0 | > 150 | > 150 | > 150 | 0 | 0 |
| CC1(C)S[C@@H]2[C@H](NC(=O)Cc3ccccc3)C(=O)N2[C@H]1C(=O)O [PENICILLIN G] | 3.12 (≈ 9.35 µM) |  | 1.56 (≈ 4.67 µM) |  | 6.25 (≈ 18.7 µM) |  | 1.56 (≈ 4.67 µM) | 12.5 (≈ 37.4 µM) | 12.5 (≈ 37.4 µM) |  |  |
| CN[C@@H]1[C@H](O[C@H]2[C@H](O[C@H]3[C@H](O)[C@@H](O)[C@H](N=C(N)N)[C@@H](O)[C@@H]3N=C(N)N)O[C@@H](C)[C@]2(O)C=O)O[C@@H](CO)[C@H](O)[C@H]1O [STREPTOMYCIN] | 3.12 (≈ 5.37 µM) |  | 6.25 (≈ 10.7 µM) |  | 3.12 (≈ 5.37 µM) |  | 6.25 (≈ 10.7 µM) | 1.56 (≈ 2.69 µM) | 6.25 (≈ 10.7 µM) |  |  |
